The values below come from ChEMBL document CHEMBL3785023, “Development and Pharmacological Characterization of Selective Blockers of 2-Arachidonoyl Glycerol Degradation with Efficacy in Rodent Models of Multiple Sclerosis and Pain” (J Med Chem, 2016).

Series [1] has as its system Mus musculus. The series is described as follows: Toxicity in CD-1 mouse assessed as 2-AG level in spinal cord at 0.3 mg/kg, ip by LC-MS analysis (reference value: 6.4 +/- 0.4 pmol/g). Type of series: organism-based. The note with it: in vivo. In short, it runs like this: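 Male CD-1 mice received 0.3 mg/kg i.p. in 0.5% DMSO/saline, with formalin (1.25%, 30 µL) injected into the dorsal hind paw. Paw skin or spinal cord was taken at 5 min post-dose. Tissue was homogenized in CHCl3/MeOH/50 mM Tris-HCl (2:1:1) containing d5-2-AG, extracted with chloroform and analysed by LC-MS. n = 4; ANOVA with Bonferroni test.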

A further series deals with Salmonella typhimurium. Briefly: Mutagenicity in Salmonella typhimurium TA100 assessed as increase in number of colonies up to >200 uM by Ames test in presence of S9 fraction. Format: toxicity, organism-based. To be noted: salmonella enterica subsp. enterica serovar typhimurium.
The subject of series [2] is Heart. The series is described as follows: Cardiotoxicity in Langendorff-perfused Sprague-Dawley rat heart assessed as atrioventricular conduction time at 0.01 uM by ECG analysis (reference value: 45.62 +/- 4.49 milliseconds). Format: toxicity, tissue-based.
The next series deals with Cannabinoid receptor 1 (Homo sapiens, UniProt P21554). The series is described as follows: Displacement of [3H]-CP-55940 from human recombinant CB1 receptor expressed in HEK293 cells after 90 mins. Format: cell-based. The method in brief: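 Membranes from HEK-293 cells stably expressing human CB1 (Bmax 2.9 pmol/mg) or CB2 (Bmax 6.0 pmol/mg) incubated 90 min at 30 °C with [3H]-CP-55,940: 0.4 nM for CB1, 0.53 nM for CB2. Non-specific binding defined with 10 µM WIN 55212-2.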

Series [3] has as its system Heart. The series is described as follows: Cardiotoxicity in Langendorff-perfused Sprague-Dawley rat heart assessed as coronary perfusion pressure at 1 uM (reference value: 57.45 +/- 2.58 mmHg). Format: toxicity, tissue-based.
Series [4] in a line: Apparent permeability from luminal to abluminal side in human endothelial cells cocultured with pericytes at 100 uM after 20 to 60 mins by LC-UV analysis. Type of series: ADME, cell-based, Endothelial cell. In short, it runs like this: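 Human BBB model: endothelial cells derived from hematopoietic stem cells, cocultured 6 days with pericytes. Compound (100 µM in Ringer + Hepes) added luminally together with Lucifer yellow as an integrity marker. Incubated 20, 40 and 60 min at 37 °C; abluminal compound measured by LC-UV. Papp = J/(A·C0).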

In series [5] the test system is Mus musculus. The series is described as follows: Inhibition of demyelination in experimental autoimmune encephalomyelitis C57BL/6J mouse spinal cord at 3 mg/kg, ip administered post CB1 antagonist/inverse agonist AM251 addition by luxol fast blue staining based microscopic analysis. Type of series: functional, organism-based. The method in brief: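 EAE induced in female C57BL/6J mice with MOG35-55, then 3 mg/kg i.p. daily. AM251 or AM630 (1 mg/kg), where used, given 10 min before each dose. Spinal cord white matter stained with Luxol Fast Blue and demyelinated areas assessed by microscopy.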

Series [6] deals with T1, Lysophosphatidylserine lipase ABHD12 (Rattus norvegicus) (UniProt Q6AYT7).
T1 sequence (whole entry): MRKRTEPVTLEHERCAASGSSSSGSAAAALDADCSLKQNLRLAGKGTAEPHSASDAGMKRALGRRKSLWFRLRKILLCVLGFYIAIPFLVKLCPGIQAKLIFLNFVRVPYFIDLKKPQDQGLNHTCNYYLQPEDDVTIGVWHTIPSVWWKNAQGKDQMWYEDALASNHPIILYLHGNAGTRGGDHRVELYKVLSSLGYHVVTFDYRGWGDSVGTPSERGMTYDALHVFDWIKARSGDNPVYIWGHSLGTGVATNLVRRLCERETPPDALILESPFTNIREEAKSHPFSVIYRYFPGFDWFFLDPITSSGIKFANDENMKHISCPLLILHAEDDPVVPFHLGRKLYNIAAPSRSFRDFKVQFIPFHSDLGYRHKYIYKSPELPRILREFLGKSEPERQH
The series is described as follows: Inhibition of ABHD12 in rat brain membranes up to 500 nM preincubated for 20 mins followed by fluorophosphonate-rhodamine addition measured after 30 mins by competitive affinity based proteomic profiling assay. Type of series: cell membranes. The note with it: Membrane. In short, it runs like this: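 Rat brain membranes (1 mg/mL) preincubated with 1–1000 nM inhibitor or DMSO for 20 min at 37 °C. FP-rhodamine then added and incubated a further 30 min at 37 °C. Samples run on SDS-PAGE and serine hydrolase bands quantified by in-gel fluorescence.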

For series [7], the system named is Mus musculus. Briefly: Antinociceptive activity in CD-1 mouse assessed as inhibition of formalin-induced pain response at 0.1 to 0.3 mg/kg, ip dosed 10 mins before formalin injection measured during early phase. Format: functional, organism-based. The method in brief: (§1)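 Male CD-1 mice, n = 6 per group, injected with formalin (1.25% in saline, 30 μL) into the dorsal hind paw. Inhibitor (0.1 or 0.3 mg/kg i.p. in 0.5% DMSO/saline) given 10 min before formalin. Where used, AM251 or AM630 (1 mg/kg i.p.) given 10 min before the inhibitor. Time spent lifting, licking, shaking or flinching the injected paw recorded every 5 min over 60 min.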

For series [8], the system named is Mus musculus. Briefly: Analgesic activity in po dosed CD-1 mouse model of oxaliplatin-induced neuropathic pain assessed as reversal of lowering of threshold to cold stimuli administered on day 14 after oxaliplatin addition by cold plate test. Type of series: functional, organism-based.
Series [9] deals with Mus musculus. The series is described as follows: Change in cumulative score in myelin oligodendrocyte glycoprotein (35 to 55)-induced C57BL/6J mouse experimental autoimmune encephalomyelitis model of multiple sclerosis at 3 mg/kg, ip dosed on day 6 postimmunization up to 21 day postimmunization measured from day 8 postimmunization. Format: functional, organism-based. In short, it runs like this:
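Female C57BL/6J mice immunized with MOG35-55 peptide. Given 3 mg/kg i.p. daily from day 6 post-immunization to the acute stage (21 ± 1 d.p.i.). Clinical score recorded daily and as a cumulative score; n = 7–9 per group.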

The test system of series [10] is Mus musculus. Briefly: Reduction of disease index score in myelin oligodendrocyte glycoprotein (35 to 55)-induced C57BL/6J mouse experimental autoimmune encephalomyelitis model of multiple sclerosis at 3 mg/kg, ip administered post CB1 antagonist/inverse agonist AM251 addition dosed on day 6 postimmunization up to 21 day postimmunization measured from day 12 postimmunization. Type of series: functional, organism-based. The method in brief: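 Female C57BL/6J mice immunized with MOG35-55 were randomly assigned to groups. They received 3 mg/kg i.p. daily from 6 days post-immunization up to 21±1 d.p.i. AM251 or AM630, 1 mg/kg i.p., was given 10 min before each dose for 14 days. Clinical score was recorded daily and as cumulative score, reported as mean ± SEM. Group sizes were 4–9 mice.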

Series [11] in a line: Selectivity ratio of IC50 for human recombinant C-terminal His-tagged FAAH expressed in sf21 cells to IC50 for recombinant C-terminal His6-tagged human MAGL expressed in Escherichia coli. The method in brief:
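Ratio of IC50 values from two radiometric assays, each read by scintillation counting of the aqueous phase after CHCl3/MeOH 1:1 extraction. MGL assay: 10,000xg cytosolic fraction of human recombinant MGL (0.05 µg/sample), 50 mM Tris-HCl pH 7.0, 37 °C, 20 min, 2-arachidonoyl-[3H]-glycerol. FAAH assay: human recombinant FAAH (2 µg/sample), pH 9.5, 37 °C, 30 min, [14C]-anandamide. Means of three experiments.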

For series [12], the system named is Mus musculus. The series is described as follows: Antinociceptive activity in CD-1 mouse assessed as inhibition of formalin-induced early phase pain response at 0.1 to 0.3 mg/kg, ip dosed 10 mins before formalin injection measured every 5 mins for 60 mins in presence of CB2 antagonist/inverse agonist AM630. Type of series: functional, organism-based. In short, it runs like this: as §1

Activity calls are given as the source filed them. Where only a bound is given, the exact number is not on record here.

Cannabinoid receptor 1, sequence (P21554 whole entry): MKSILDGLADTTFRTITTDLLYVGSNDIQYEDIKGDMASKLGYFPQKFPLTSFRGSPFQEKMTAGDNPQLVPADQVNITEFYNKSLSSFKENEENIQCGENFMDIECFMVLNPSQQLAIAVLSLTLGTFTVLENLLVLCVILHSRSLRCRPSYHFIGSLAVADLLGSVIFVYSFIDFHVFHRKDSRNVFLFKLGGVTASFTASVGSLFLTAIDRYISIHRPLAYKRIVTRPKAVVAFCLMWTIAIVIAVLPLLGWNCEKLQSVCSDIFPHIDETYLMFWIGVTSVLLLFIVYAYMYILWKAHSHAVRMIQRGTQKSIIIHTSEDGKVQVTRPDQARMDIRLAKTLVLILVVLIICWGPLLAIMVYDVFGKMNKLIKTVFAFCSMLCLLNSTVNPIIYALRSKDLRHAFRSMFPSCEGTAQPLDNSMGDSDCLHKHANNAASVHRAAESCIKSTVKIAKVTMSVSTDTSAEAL

Turning to `O=C1[C@H](c2ccc(F)cc2)[C@@H](c2ccc3c(c2)OCO3)N1C1CCN(C(=O)n2cncn2)CC1` (racemic) [listing 1 of 2 here], the values for the Activity in the series with Mus musculus [1], in the series on Salmonella typhimurium and with Heart [3] were 9.7 pmol/g, “Non-toxic” and 75.19 mmHg, respectively. Further, the Time in the series on Heart [2] was 46.46 ms. Further, the IC50 on Cannabinoid receptor 1 is greater than 10 µM. Besides, the Papp at 100 µM in series [4] was 47 ×10⁻⁶ cm/s.
In the case of `O=C1[C@H](c2ccc(F)cc2)[C@@H](c2ccc3c(c2)OCO3)N1C1CCN(C(=O)n2cncn2)CC1` (racemic) [listing 2 of 2 here], the inhibition result (in the series with Mus musculus [5]; in series [6]; in the series with Mus musculus [12]) was “inactive” throughout. In the series with Mus musculus [7], the inhibition result is “Active”. Besides, in the series on Mus musculus [8], the Activity result is “Dose-dependent effect”. Further, in the series on Mus musculus [9], the outcome was Active. In addition, the result with Mus musculus [10] was inactive. Also, the Ratio IC50 in [11] turned out to be 389.

As a reminder, the IC50 is the concentration that inhibits the measured activity by half. One may read the Papp as the rate of passage across a membrane or cell layer, normalised by area and donor concentration.
